In the library only some 5.3% were active in any assay of this set; here they are far more common.
NLRP3 yeast inh – NALP3 inhibition in yeast; 330,000 tested, 0.39% active; Yeast reconstituted NLRP3/ASC/caspase-1, beta-gal luminescence, 24 h; AID 2825; inhibition, % at 10 µM;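 active means inhibition of 50% or more; inactive means inhibition below 50%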;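 further: plate controls were induced DMSO wells for no effect and uninduced yeast grown without galactose for full effect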
Beta apoptosis – beta cell apoptosis inhibition; INS-1E cytokine-induced death, ATP luminescence, 48 h; percent of positive-control rescue, neutral wells zero; protection from apoptosis, % (concentration not given with the values); 300,000 tested, 0.8% active;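 active means Every replicate reaches about 75%, or at least half do and their mean reaches it too, limit read from the data; inconclusive means At least half of replicates reach the limit but their mean does not; inactive means Under half of replicates reach the limit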;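 further: 0% = cytokine-treated negative control wells and 100% = positive control rescue; higher means more ATP so stronger rescue from cytokine killing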
Calb FLC – C. albicans growth modulation with fluconazole. C. albicans CaCi-2 + fluconazole, Alamar Blue growth, 48 h. growth inhibition, % (no concentration beside the values). 300,000 tested, 0.57% active. AID 1979;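 active means growth inhibition above about 58% in most replicates, limit read from the data, passing the limit was not always enough; inconclusive means exactly half the replicates above a set limit; inactive means most replicates below a set limit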;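 further: all wells also contain fluconazole at 8 µg/ml as a sub-toxic cotreatment; 0% = median of DMSO wells and 100% = median of geldanamycin control wells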
Mdm2 MdmX PPI – inhibitors of human Mdm2/MdmX interaction. O15151+Q00987. SaOS-2 split-luciferase Mdm2/MdmX complementation, luminescence. inhibition, % at 8 µM. 330,000 tested, 3% active. AID 485346;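 active means inhibition of at least 50% at 8 µM in the primary screen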
Target sequence (O15151 whole entry, looked up): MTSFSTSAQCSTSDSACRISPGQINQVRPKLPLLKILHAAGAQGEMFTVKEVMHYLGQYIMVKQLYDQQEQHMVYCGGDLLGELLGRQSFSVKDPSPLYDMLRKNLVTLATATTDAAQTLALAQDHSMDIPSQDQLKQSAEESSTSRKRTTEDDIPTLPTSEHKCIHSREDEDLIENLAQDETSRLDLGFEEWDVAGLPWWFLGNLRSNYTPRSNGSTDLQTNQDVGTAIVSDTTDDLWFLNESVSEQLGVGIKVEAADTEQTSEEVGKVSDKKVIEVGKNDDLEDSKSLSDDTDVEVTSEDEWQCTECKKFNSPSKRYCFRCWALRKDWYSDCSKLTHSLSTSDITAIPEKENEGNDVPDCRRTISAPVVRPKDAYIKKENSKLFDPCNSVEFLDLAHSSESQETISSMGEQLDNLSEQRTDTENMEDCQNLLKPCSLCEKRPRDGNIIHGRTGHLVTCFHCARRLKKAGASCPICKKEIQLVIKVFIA
Target sequence (Q00987 whole entry, looked up): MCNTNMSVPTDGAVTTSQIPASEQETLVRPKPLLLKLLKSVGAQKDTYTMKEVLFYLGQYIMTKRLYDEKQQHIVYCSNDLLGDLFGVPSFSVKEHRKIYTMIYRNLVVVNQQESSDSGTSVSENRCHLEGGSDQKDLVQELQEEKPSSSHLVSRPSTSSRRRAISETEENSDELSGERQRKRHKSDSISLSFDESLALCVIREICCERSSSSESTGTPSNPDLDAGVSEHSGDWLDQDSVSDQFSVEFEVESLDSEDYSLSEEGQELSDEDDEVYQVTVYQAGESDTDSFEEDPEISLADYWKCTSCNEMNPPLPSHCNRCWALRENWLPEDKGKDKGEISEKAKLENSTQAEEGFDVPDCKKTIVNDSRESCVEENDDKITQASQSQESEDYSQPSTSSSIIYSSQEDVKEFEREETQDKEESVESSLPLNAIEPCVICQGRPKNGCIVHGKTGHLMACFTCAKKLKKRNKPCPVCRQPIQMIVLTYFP
T cruzi inh – blocks replication of Trypanosoma cruzi; T. cruzi beta-gal in NIH3T3, luminescence, 90 h; inhibition, % (concentration not given with the values); 300,000 tested, 1.4% active;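 active means mean inhibition across valid replicates above about 55%, limit read from the data; inconclusive means mean below that limit but half or more replicates reach it; inactive means mean below it, under half of replicates reach it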;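 further: signal also drops with host cell toxicity which is not excluded here; 0% = plate median of DMSO wells and 100% = zero luminescence signal; higher percent means less beta-gal luminescence so fewer parasites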
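Assay system: NIH/3T3 fibroblasts plus reporter T. cruzi. Amount: NIH/3T3 cells, 5,000 per well. Buffer or medium: DMEM, 2% fetal bovine serum. Doses: compound pinned at 50 nL/well, DMSO. Schedule: ≥90 h infection period, 3 h prior cell attachment. Signal: luminescent β-galactosidase signal after 60 min lysis. Read-out: parasite load inhibition, %.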
CSC inhib – cancer stem cell inhibition | cancer stem cell-like cells viability, luminescence | inhibition, % at 7.5 µM | 300,000 tested, 1.1% active | AID 2717; in the data active means inhibition above about 75%; inconclusive means no clear call, values can overlap the other calls; tested in HMLE shEcad cells
Mdm2-MdmX conf – human Mdm2/MdmX binding inhibition, confirmed | shares compounds with Mdm2 MdmX PPI | 10,000 tested, 55% active | inhibition, % at 8 µM | luminescent assay; in the data active means inhibition above about 40%
FLuc counter – full-length luciferase inhibition in Mdm2/MdmX counter-screen; shares compounds with Mdm2 MdmX PPI; SaOS-2 full-length luciferase counterscreen, luminescence; inhibition, % at 8 µM; 6,200 tested, 77% active; AID 504607;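 active means mean inhibition at 8 µM reaching about 37%, which flags the compound as non-specific, limit read from the data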;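 further: p53-null SaOS-2 cells with luciferase driven by a doxycycline-inducible promoter; compound on cells about two nights before reading with doxycycline added after day one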
Starred values were filed as active, the others as inactive; ? = inconclusive; · = not tested or not shown.

SMILES	NLRP3 yeast inh	Beta apoptosis	Calb FLC	Mdm2 MdmX PPI	T cruzi inh	CSC inhib	Mdm2-MdmX conf	FLuc counter
Cc1ccc(NC(=O)CCl)cc1S(=O)(=O)N1CCCCCC1	-1	12	-38	97*	26	71	26	·
COc1ccccc1/C=C/C(=O)c1cc(Br)ccc1OC(=O)c1ccco1	4	20	4	55*	-11	3	14	·
CC(C)(C)OC(=O)NCCc1nnc(SCc2ccccc2Cl)o1	20	-5	5	15	26	-13	·	·
COc1ccc(/C=N/Nc2cc(C)nc3ccc(Br)cc23)cc1	42	100*	48	98*	59*	107*	25	·
CN(C)S(=O)(=O)c1cccc(C(=O)Nc2ccc(C(=O)Nc3cccc(S(N)(=O)=O)c3)cc2)c1	17	5	·	41	·	-14	·	·
O=C(c1cc(COc2ccc(F)c(F)c2)on1)N1CCN(C2CCCCC2)C(=O)C1	19	2	2	0	-12	2	·	·
COC(=O)C1=C(Nc2ccc(C)cc2)C=C(C)C(C(=O)OC)C1c1cccc(OC)c1 (centres undefined)	7	11	7	53*	58*	-1	57*	62*
CC1CCCCN1C(=O)c1cccc(NC2=C(Cl)C(=O)N(Cc3ccccc3)C2=O)c1 (centres undefined)	31	-8	·	76*	·	4	28	·
O=[N+]([O-])c1nn(-c2ccc3c(c2)OCCO3)n(O)c1=Nc1ccccc1	31	5	38	91*	41	9	95*	53*
COc1ccc(-c2nc3n(c(=O)c2C#N)CCCS3)cc1	2	-8	-4	37	-16	-14	·	·
CCOc1ccccc1CNS(=O)(=O)c1ccc(-c2cnc(C3CC3)o2)cc1	6	·	-3	61*	-1	·	60*	84*
O=C(CCl)NCc1cc(-c2ccc(Cl)cc2)no1	-27	-8	9	73*	51	59	29	66*
Cc1ccc(/C=N/NC(=O)NC2CCCCC2)o1	12	-5	-22	-3	-13	-3	·	·
COc1ccc(C(=O)N/N=C(/C)c2cccc(NC(=O)c3ccccc3F)c2)cc1	-12	7	-3	53*	-3	·	5	·
COC(=O)c1ccc(C)c(NS(=O)(=O)c2ccc(OC)cc2)c1	-6	42	2	70*	-17	56	60*	100*
O=C(Nc1ccncc1NC(=O)c1cccc([N+](=O)[O-])c1)c1cccc([N+](=O)[O-])c1	-15	2	?	87*	-8	-4	56*	31
CCOc1cc(NCc2ccccc2)c2ncn(C(C)C)c2c1	20	-5	·	11	·	·	·	·
COC(=O)c1cc(NC(=O)C2(S(=O)(=O)c3ccc(Cl)cc3)CC2)cc(C(=O)OC)c1	15	-5	12	7	11	6	·	·
CCOC(=O)c1[nH]c(C=O)c(C(=O)OCC)c1C	25	24	2	65*	0	-2	59*	71*
CCN(c1ccccc1)S(=O)(=O)c1ccc(Cl)c(NC(=O)CSc2ncn[nH]2)c1	4	-6	13	36	12	-7	·	·
COc1ccc(OC)c(C(=O)/C=C/c2ccccc2C(F)(F)F)c1	21	-6	10	89*	34	99*	65*	21
Cc1ccc(C(C)C)cc1NC(=O)Nc1ccc([N+](=O)[O-])cc1	45	121*	-6	89*	51	89*	82*	42*
CS(=O)(=O)c1nc(-c2ccccc2)cc(-c2ccccc2)c1C#N	6	5	1	100*	9	2	27	·
COCCN1C(=O)/C(=C/c2ccc(Oc3ccc([N+](=O)[O-])cn3)c(OC)c2)SC1=Nc1ccccc1	5	6	-32	19	2	3	·	·
COc1ccccc1C(NC(C)=O)c1cc(Cl)c2cccnc2c1O (centres undefined)	15	94*	-6	67*	61*	101*	61*	31
SMILES	NLRP3 yeast inh	Beta apoptosis	Calb FLC	Mdm2 MdmX PPI	T cruzi inh	CSC inhib	Mdm2-MdmX conf	FLuc counter
Cc1ccc(C)c(OCCN2C(=O)NC3(CCc4ccccc4C3)C2=O)c1 (centres undefined)	4	2	-1	-11	-1	-10	·	·
CC(=O)c1ccc(NC(=O)C2=CC(c3cccs3)=NS(=O)(=O)N2C)cc1	11	-3	-7	34	-6	-11	·	·
COc1ccc(Cl)cc1NC(=O)NCC1CCN(Cc2cc(C)ccc2C)CC1	16	6	11	58*	38	7	36	·
O=C1C=CCC(/C=C/c2ccccc2)O1 (centres undefined)	25	-5	5	61*	31	12	48*	12
Cc1nn(-c2ccccc2)c(N2CCCC2)c1/C=N/NC(=O)c1cc(-c2ccccc2)nc2ccccc12	20	9	2	57*	63*	21	47*	68*
COc1ccccc1NS(=O)(=O)c1cccc(-n2c(O)c(C=Nc3ccccc3C(=O)O)c3ccccc3c2=O)c1	15	2	7	54*	51	53	59*	70*
COc1ccc(-c2nnc(NC(=O)c3ccc(S(=O)(=O)N4CCCc5ccccc54)cc3)o2)cc1	5	3	101*	62*	63*	·	59*	46*
Cc1ccc(S(=O)(=O)Nc2ccc3c(c2)CC(=O)N([C@H](C)CO)C[C@@H](C)[C@H](CN(C)Cc2ccc(-c4ccccc4)cc2)O3)cc1	1	-9	·	82*	·	109*	39	63*
CCOc1ccc(OCC)c(NC(=O)CCn2c(=O)oc3ccccc32)c1	31	2	6	-3	2	-8	·	·
Cn1c(O)c(N=NC(=S)Nc2ccccc2F)c2cc(S(=O)(=O)N3CCOCC3)ccc21	·	·	-16	·	-9	·	·	·
Cc1c(C(=O)Nc2ccc(S(N)(=O)=O)cc2)oc2ccc(Cl)cc12	16	2	-17	-5	-3	-10	·	·
CCOc1cc(-c2cc(-c3ccccc3)nc(N)c2C#N)ccc1O	32	·	10	76*	41	·	61*	95*
COc1ccc2nc(NC(=O)c3cccc(-c4cc5ccccc5oc4=O)c3)sc2c1	14	24	-7	78*	25	?	64*	120*
COc1ccc(-c2ccc(=O)n(CC(=O)Nc3cccc(O)c3)n2)cc1OC	10	-11	111*	55*	3	-7	55*	108*
COc1ccc(NS(=O)(=O)c2ccc(N3CCOCC3)c(NC(=O)c3ccccc3Cl)c2)cc1	3	6	-1	-9	-10	2	·	·

Screening results: PubChem, several laboratories
